Measured values published in ChEMBL document CHEMBL3351780, “Novel hybrids of metronidazole and quinolones: synthesis, bioactive evaluation, cytotoxicity, preliminary antimicrobial mechanism and effect of metal ions on their transportation by human serum albumin” (Eur J Med Chem, 2014).
In brackets after ≈: the same amount, converted by molar mass.

Assays:
Type in all cases: functional
Bacillus spizizenii = test: Antibacterial activity against Bacillus subtilis ATCC 6633 by two-fold serial dilution method
How it was run: (§1)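 Standard two-fold serial dilution in 96-well microtest plates following NCCLS. Top dilutions printed as 32, 16, 8, 4, 2, 1, 0.5 ug/mL. Wells inoculated and held at 37 °C for 24 h. Growth judged visually and by spectrophotometer, in triplicate. MIC is the lowest concentration giving complete growth inhibition.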

[1] = Antibacterial activity against Eberthella typhosa by two-fold serial dilution method
How it was run: (§2)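 MIC read as the lowest concentration giving complete growth inhibition. Two-fold serial dilutions were made in 96-well plates following NCCLS, giving a series down to 0.5 µg/mL (…32, 16, 8, 4, 2, 1, 0.5). Plates were inoculated and incubated at 37 °C for 24 h. A DMSO-with-inoculum control without drug was included. Growth was monitored visually and spectrophotometrically, in triplicate.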

Cyberlindnera jadinii = test: Antifungal activity against Candida utilis after 24 hrs by microbroth dilution method; conditions: Williopsis jadinii
How it was run: (§3)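 Spore suspension prepared in sterile distilled water from one-day-old cultures on Sabouraud agar, final 1-5 x 10^3 spores/mL. Compounds were serially diluted in RPMI 1640 to give eleven dilutions. Incubation at 35 °C for 24 h. Growth read visually and spectrophotometrically, in triplicate. MIC is the lowest concentration with complete inhibition.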

Pichia norvegensis = test: Antifungal activity against Candida mycoderma after 24 hrs by microbroth dilution method
Micrococcus luteus = test: Antibacterial activity against Micrococcus luteus by two-fold serial dilution method; how it was run: as §1
Staphylococcus aureus [2] = test: Antibacterial activity against methicillin-resistant Staphylococcus aureus N315 by two-fold serial dilution method; how it was run: as §2
Staphylococcus aureus [3] = test: Antibacterial activity against Staphylococcus aureus ATCC 25923 by two-fold serial dilution method; how it was run: as §1
Pseudomonas aeruginosa = test: Antibacterial activity against Pseudomonas aeruginosa by two-fold serial dilution method; how it was run: as §1
Escherichia coli = test: Antibacterial activity against Escherichia coli DH52 by two-fold serial dilution method; how it was run: as §1
Shigella dysenteriae = test: Antibacterial activity against Shigella dysenteriae by two-fold serial dilution method; how it was run: as §2
Saccharomyces cerevisiae = test: Antifungal activity against Saccharomyces cerevisiae after 24 hrs by microbroth dilution method; how it was run: as §3
Candida albicans = test: Antifungal activity against Candida albicans ATCC 76615 after 24 hrs by microbroth dilution method; conditions: ATCC 76615, 24 h; how it was run: as §3

Compound	MIC (Bacillus spizizenii)	MIC [1]	MIC (Cyberlindnera jadinii)	MIC (Pichia norvegensis)	MIC (Micrococcus luteus)	MIC (Staphylococcus aureus [2])	MIC (Staphylococcus aureus [3])	MIC (Pseudomonas aeruginosa)	MIC (Escherichia coli)	MIC (Shigella dysenteriae)	MIC (Saccharomyces cerevisiae)	MIC (Candida albicans)
CCOC(=O)c1cn(CC2CO2)c2c(F)cc(F)cc2c1=O (racemic)	32 µg/mL (≈ 103 µM)	2 µg/mL (≈ 6.47 µM)	512 µg/mL (≈ 1660 µM)	16 µg/mL (≈ 51.7 µM)	–	–	–	–	–	–	–	–
CCOC(=O)c1cn(CC(O)Cn2cnc([N+](=O)[O-])c2)c2c(Cl)cc(Cl)cc2c1=O (racemic)	4 µg/mL (≈ 8.79 µM)	16 µg/mL (≈ 35.1 µM)	256 µg/mL (≈ 562 µM)	64 µg/mL (≈ 141 µM)	8 µg/mL (≈ 17.6 µM)	64 µg/mL (≈ 141 µM)	32 µg/mL (≈ 70.3 µM)	16 µg/mL (≈ 35.1 µM)	16 µg/mL (≈ 35.1 µM)	8 µg/mL (≈ 17.6 µM)	32 µg/mL (≈ 70.3 µM)	64 µg/mL (≈ 141 µM)
CCOC(=O)c1cn(CC(O)Cn2c([N+](=O)[O-])cnc2C)c2ccc(C)cc2c1=O (racemic)	8 µg/mL (≈ 19.3 µM)	8 µg/mL (≈ 19.3 µM)	256 µg/mL (≈ 618 µM)	256 µg/mL (≈ 618 µM)	16 µg/mL (≈ 38.6 µM)	8 µg/mL (≈ 19.3 µM)	8 µg/mL (≈ 19.3 µM)	8 µg/mL (≈ 19.3 µM)	4 µg/mL (≈ 9.65 µM)	4 µg/mL (≈ 9.65 µM)	4 µg/mL (≈ 9.65 µM)	2 µg/mL (≈ 4.83 µM)
CCOC(=O)c1cn(CC(O)Cn2c([N+](=O)[O-])cnc2C)c2c(F)cccc2c1=O (racemic)	16 µg/mL (≈ 38.2 µM)	4 µg/mL (≈ 9.56 µM)	512 µg/mL (≈ 1220 µM)	128 µg/mL (≈ 306 µM)	8 µg/mL (≈ 19.1 µM)	8 µg/mL (≈ 19.1 µM)	32 µg/mL (≈ 76.5 µM)	16 µg/mL (≈ 38.2 µM)	16 µg/mL (≈ 38.2 µM)	8 µg/mL (≈ 19.1 µM)	256 µg/mL (≈ 612 µM)	128 µg/mL (≈ 306 µM)
CCOC(=O)c1cn(CC2CO2)c2ccc(C)cc2c1=O (racemic)	64 µg/mL (≈ 223 µM)	2 µg/mL (≈ 6.96 µM)	–	8 µg/mL (≈ 27.8 µM)	–	–	–	–	–	–	–	–
CCOC(=O)c1cn(CC2CO2)c2ccc(OC)cc2c1=O (racemic)	16 µg/mL (≈ 52.8 µM)	1 µg/mL (≈ 3.3 µM)	512 µg/mL (≈ 1690 µM)	32 µg/mL (≈ 106 µM)	128 µg/mL (≈ 422 µM)	64 µg/mL (≈ 211 µM)	32 µg/mL (≈ 106 µM)	32 µg/mL (≈ 106 µM)	16 µg/mL (≈ 52.8 µM)	64 µg/mL (≈ 211 µM)	4 µg/mL (≈ 13.2 µM)	64 µg/mL (≈ 211 µM)
CCOC(=O)c1cn(CC(O)Cn2cnc([N+](=O)[O-])c2)c2cc(Cl)c(F)cc2c1=O (racemic)	16 µg/mL (≈ 36.5 µM)	8 µg/mL (≈ 18.2 µM)	32 µg/mL (≈ 72.9 µM)	128 µg/mL (≈ 292 µM)	16 µg/mL (≈ 36.5 µM)	4 µg/mL (≈ 9.12 µM)	16 µg/mL (≈ 36.5 µM)	16 µg/mL (≈ 36.5 µM)	32 µg/mL (≈ 72.9 µM)	16 µg/mL (≈ 36.5 µM)	64 µg/mL (≈ 146 µM)	32 µg/mL (≈ 72.9 µM)
CCOC(=O)c1cn(CC2CO2)c2ccc(F)cc2c1=O (racemic)	64 µg/mL (≈ 220 µM)	8 µg/mL (≈ 27.5 µM)	–	8 µg/mL (≈ 27.5 µM)	–	–	–	–	–	–	–	–
CCOC(=O)c1cn(CC(O)Cn2cnc([N+](=O)[O-])c2)c2c(F)cc(F)cc2c1=O (racemic)	8 µg/mL (≈ 18.9 µM)	2 µg/mL (≈ 4.74 µM)	64 µg/mL (≈ 152 µM)	16 µg/mL (≈ 37.9 µM)	4 µg/mL (≈ 9.47 µM)	32 µg/mL (≈ 75.8 µM)	4 µg/mL (≈ 9.47 µM)	4 µg/mL (≈ 9.47 µM)	8 µg/mL (≈ 18.9 µM)	16 µg/mL (≈ 37.9 µM)	128 µg/mL (≈ 303 µM)	32 µg/mL (≈ 75.8 µM)
CCOC(=O)c1cn(CC(O)Cn2cnc([N+](=O)[O-])c2)c2ccc(OC)cc2c1=O (racemic)	64 µg/mL (≈ 154 µM)	256 µg/mL (≈ 615 µM)	8 µg/mL (≈ 19.2 µM)	512 µg/mL (≈ 1230 µM)	512 µg/mL (≈ 1230 µM)	4 µg/mL (≈ 9.61 µM)	4 µg/mL (≈ 9.61 µM)	64 µg/mL (≈ 154 µM)	2 µg/mL (≈ 4.8 µM)	32 µg/mL (≈ 76.9 µM)	4 µg/mL (≈ 9.61 µM)	16 µg/mL (≈ 38.4 µM)
CCOC(=O)c1cn(CC(O)Cn2cnc([N+](=O)[O-])c2)c2c(F)cccc2c1=O (racemic)	32 µg/mL (≈ 79.1 µM)	32 µg/mL (≈ 79.1 µM)	16 µg/mL (≈ 39.6 µM)	256 µg/mL (≈ 633 µM)	64 µg/mL (≈ 158 µM)	8 µg/mL (≈ 19.8 µM)	256 µg/mL (≈ 633 µM)	32 µg/mL (≈ 79.1 µM)	32 µg/mL (≈ 79.1 µM)	16 µg/mL (≈ 39.6 µM)	256 µg/mL (≈ 633 µM)	128 µg/mL (≈ 317 µM)
CCOC(=O)c1cn(CC(O)Cn2cnc([N+](=O)[O-])c2)c2ccc(F)cc2c1=O (racemic)	8 µg/mL (≈ 19.8 µM)	32 µg/mL (≈ 79.1 µM)	16 µg/mL (≈ 39.6 µM)	32 µg/mL (≈ 79.1 µM)	4 µg/mL (≈ 9.89 µM)	16 µg/mL (≈ 39.6 µM)	32 µg/mL (≈ 79.1 µM)	8 µg/mL (≈ 19.8 µM)	16 µg/mL (≈ 39.6 µM)	32 µg/mL (≈ 79.1 µM)	16 µg/mL (≈ 39.6 µM)	32 µg/mL (≈ 79.1 µM)
